Source: ChEMBL document CHEMBL1147444, “Antagonists of human CCR5 receptor containing 4-(pyrazolyl)piperidine side chains. Part 1: Discovery and SAR study of 4-pyrazolylpiperidine side chains” (Bioorg Med Chem Lett, 2004)

How the values were obtained:
[1] = biological target: T1, C-C chemokine receptor type 5 (Homo sapiens, UniProt P51681); test: Inhibitory activity against human Chemokine receptor 5 at 2 uM concentration
How it was run: (§1)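 Displacement of [125I]-labeled MIP-1α from human CCR5 on CHO cell membranes, described as a GP120-membrane-based assay. IC50 values are averages of triplicate measurements, with a standard compound run to check variability between assays. Single-point lines are percent inhibition at 2 μM.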
Target sequence in this assay (P51681 whole entry, looked up): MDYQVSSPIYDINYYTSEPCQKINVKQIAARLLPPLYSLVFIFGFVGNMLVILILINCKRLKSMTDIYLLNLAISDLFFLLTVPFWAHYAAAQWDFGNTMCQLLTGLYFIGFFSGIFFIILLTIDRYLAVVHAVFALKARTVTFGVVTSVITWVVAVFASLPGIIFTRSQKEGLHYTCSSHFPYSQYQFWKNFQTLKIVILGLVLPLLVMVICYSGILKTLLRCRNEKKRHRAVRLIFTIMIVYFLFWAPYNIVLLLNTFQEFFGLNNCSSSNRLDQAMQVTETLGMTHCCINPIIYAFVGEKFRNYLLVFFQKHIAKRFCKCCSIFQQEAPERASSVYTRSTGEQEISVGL

[2] = biological target: T1, C-C chemokine receptor type 5; test: Inhibitory activity against human CC chemokine receptor 5; how it was run: as §1
Target sequence in this assay (P51681 whole entry): as the sequence (P51681 whole entry, looked up) above

[3] = test system: Human immunodeficiency virus 1; test: (§2) In vitro antiviral activity against HIV-1 infected HeLa cells; assay type: functional; conditions: Human immunodeficiency virus 1, HeLa
How it was run: (§3)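 Cell-culture HIV-1 infectivity assay in HeLa cells. Read-out is the IC90, with the IC50 given for some entries.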

[4] = biological target: T1, C-C chemokine receptor type 5; test: Inhibition of human C-C chemokine receptor 5 by displacement of [125I]-labeled MIP-1alpha from CHO cell membranes
Target sequence in this assay (P51681 whole entry): as the sequence (P51681 whole entry, looked up) above

HeLa [5] = test: as §2; assay type: functional, cell-based; conditions: Homo sapiens; how it was run: as §3
[6] = Plasma clearance in rat; assay type: ADME, organism-based; conditions: read-out: Clp
[7] = Oral bioavailability in rat; assay type: ADME, organism-based; conditions: in vivo
Rattus norvegicus = test: Area under curve in rat after p.o. administration; assay type: ADME, organism-based; conditions: in vivo, po
[8] = biological target: T1, C-C chemokine receptor type 5; test: Inhibitory activity against human […] chemokine receptor 5 when co-administered with compound 8g
Target sequence in this assay (P51681 whole entry): as the sequence (P51681 whole entry, looked up) above

HeLa [9] = test: In vitro antiviral activity against HIV-1 infected HeLa cells when co-administered with compound 8g; assay type: functional; conditions: Homo sapiens; how it was run: as §3
[10] = test system: Human immunodeficiency virus 1; test: Concentration required for anti viral activity against BAL-1 strain of HIV-1 was determined using peripheral blood mononuclear cells; assay type: functional
How it was run: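 Seven-day in vitro infectivity assay in peripheral blood mononuclear cells infected with the HIV-1 BAL-1 strain. Read-out is the IC95.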

[11] = biological target: T1, C-C chemokine receptor type 5; test: Inhibitory activity against human Chemokine receptor 5 when co-administered with compound 8f; how it was run: as §1
Target sequence in this assay (P51681 whole entry): as the sequence (P51681 whole entry, looked up) above

HeLa [12] = test: In vitro antiviral activity against HIV-1 infected HeLa cells when co-administered with compound 8f; assay type: functional; conditions: Homo sapiens; how it was run: as §3
[13] = Hafl life rat; assay type: ADME, organism-based; conditions: in vivo
[14] = Hafl life in rat; assay type: ADME, organism-based; conditions: in vivo
[15] = biological target: T1, C-C chemokine receptor type 5; test: Inhibitory concentration to displace [125I]-MIP-1 alpha from CX3C chemokine receptor 5; how it was run: as §1
Target sequence in this assay (P51681 whole entry): as the sequence (P51681 whole entry, looked up) above

[16] = biological target: T1, C-C chemokine receptor type 5; test: Inhibitory concentration to displace [125I]-MIP-1 alpha from human […] chemokine receptor 5 expressed in CHO cell; assay type: cell-based; how it was run: as §1
Target sequence in this assay (P51681 whole entry): as the sequence (P51681 whole entry, looked up) above

HeLa [17] = test: In vitro antiviral activity against HIV-1 infected HeLa cells from GP120-membrane-based assay; assay type: functional; conditions: Homo sapiens; how it was run: as §3

Row | IC50 [2] [nM] | IC90 [3] [nM] | Compound | other results
1 |  |  | CCc1cc(CCc2ccccc2)n(C2CCN(C[C@H]3CN([C@@H](C(=O)O)C4CCCCC4)C[C@@H]3c3ccccc3)CC2)n1 | inhibition [1]: 82%
2 | 23 |  | CCn1ncc(C(=O)c2ccccc2)c1C1CCN(C[C@H]2CN([C@@H](C(=O)O)C3CCCCC3)C[C@@H]2c2ccccc2)CC1 | 
3 |  | > 300 | O=C(O)[C@@H](C1CCCCC1)N1C[C@H](CN2CCC(c3cc(-c4cccc5ccccc45)[nH]n3)CC2)[C@@H](c2ccccc2)C1 | IC50 [4]: 7.5 nM
4 | 20 | > 300 | CCn1cc(Cc2ccccc2)c(C2CCN(C[C@H]3CN([C@@H](C(=O)O)C4CCCCC4)C[C@@H]3c3ccccc3)CC2)n1 | 
5 | 4.6 | 1.2 | CCCn1nc(Cc2ccccc2)cc1C1CCN(C[C@H]2CN([C@@H](C(=O)O)C3CCCCC3)C[C@@H]2c2ccccc2)CC1 | 
6 |  | > 300 | O=C(O)[C@@H](C1CCCCC1)N1C[C@H](CN2CCC(c3cc(-c4ccc(Cl)cc4)n[nH]3)CC2)[C@@H](c2cccc(F)c2)C1 | IC50 [4]: 4 nM
7 |  |  | CCCn1cc(CCc2ccccc2)c(C2CCN(C[C@H]3CN([C@@H](C(=O)O)C4CCCCC4)C[C@@H]3c3ccccc3)CC2)n1 | IC50 [4]: 9 nM
8 |  |  | Cc1cc(-c2ccccc2)n(C2CCN(C[C@H]3CN([C@@H](C(=O)O)C4CCCCC4)C[C@@H]3c3ccccc3)CC2)n1 | inhibition [1]: 65%
9 | 16 | > 300 | CCn1nc(-c2ccc(C#N)cc2)cc1C1CCN(C[C@H]2CN([C@@H](C(=O)O)C3CCCCC3)C[C@@H]2c2ccccc2)CC1 | IC50 (HeLa [5]): 33 nM
10 | 2.1 | 300 | O=C(O)[C@@H](C1CCCCC1)N1C[C@H](CN2CCC(c3n[nH]cc3C(F)(F)c3ccccc3)CC2)[C@@H](c2ccccc2)C1 | 
11 | 6.9 | 300 | CCn1ncc(C(C)(C)c2ccccc2)c1C1CCN(C[C@H]2CN([C@@H](C(=O)O)C3CCCCC3)C[C@@H]2c2ccccc2)CC1 | 
12 | 2.3 | 300 | CCn1cc(CCc2ccccc2)c(C2CCN(C[C@H]3CN([C@@H](C(=O)O)C4CCCCC4)C[C@@H]3c3ccccc3)CC2)n1 | 
13 |  | 11 | CCCn1ncc(CCc2ccccc2)c1C1CCN(C[C@H]2CN([C@@H](C(=O)O)C3CCCCC3)C[C@@H]2c2ccccc2)CC1 | IC50 [4]: 0.6 nM
14 | 3 | 11 | CCCCn1nc(Cc2ccccc2)cc1C1CCN(C[C@H]2CN([C@@H](C(=O)O)C3CCCCC3)C[C@@H]2c2ccccc2)CC1 | 
15 | 4.8 | 100 | O=C(O)[C@@H](C1CCCCC1)N1C[C@H](CN2CCC(c3[nH]ncc3Cc3ccccc3)CC2)[C@@H](c2ccccc2)C1 | 
16 | 112 |  | CCn1nc(-c2ccc(CN)cc2)cc1C1CCN(C[C@H]2CN([C@@H](C(=O)O)C3CCCCC3)C[C@@H]2c2ccccc2)CC1 | 
17 |  |  | Cc1cc(-c2ccccc2)nn1C1CCN(C[C@H]2CN([C@@H](C(=O)O)C3CCCCC3)C[C@@H]2c2ccccc2)CC1 | inhibition [1]: 79%
18 | 33 |  | O=C(O)Cn1nc(Cc2ccccc2)cc1C1CCN(C[C@H]2CN([C@@H](C(=O)O)C3CCCCC3)C[C@@H]2c2ccccc2)CC1 | 
19 | 1.2 | 3.7 | O=C(O)[C@@H](C1CCCCC1)N1C[C@H](CN2CCC(c3nocc3Cc3ccccc3)CC2)[C@@H](c2ccccc2)C1 | 
20 | 41 |  | O=C(c1ccccc1)c1c[nH]nc1C1CCN(C[C@H]2CN([C@@H](C(=O)O)C3CCCCC3)C[C@@H]2c2ccccc2)CC1 | 
21 |  | 3.7 | Cn1ncc(CCc2ccccc2)c1C1CCN(C[C@H]2CN([C@@H](C(=O)O)C3CCCCC3)C[C@@H]2c2ccccc2)CC1 | IC50 [4]: 1 nM
22 | 0.8 | 0.4 | O=C(O)[C@@H](C1CCCCC1)N1C[C@H](CN2CCC(c3oncc3Cc3ccccc3)CC2)[C@@H](c2ccccc2)C1 | clearance [6]: 67 mL/min/kg; bioavailability [7]: 5.9%; AUC N (Rattus norvegicus): 0.03 uM hr dose-1
23 |  | > 300 | N#Cc1ccc(-c2cc(C3CCN(C[C@H]4CN([C@@H](C(=O)O)C5CCCCC5)C[C@@H]4c4ccccc4)CC3)n[nH]2)cc1 | IC50 (HeLa [5]): 100 nM; IC50 [4]: 7.5 nM

Row | IC50 [2] [nM] | IC90 [3] [nM] | Compound | other results
24 |  |  | CCc1cc(CCc2ccccc2)nn1C1CCN(C[C@H]2CN([C@@H](C(=O)O)C3CCCCC3)C[C@@H]2c2ccccc2)CC1 | IC50 [8]: 105 nM; IC90 (HeLa [9]): > 300 nM
25 | 2.2 | 0.4 | O=C(O)[C@@H](C1CCCCC1)N1C[C@H](CN2CCC(c3cc(Cc4ccccc4)n[nH]3)CC2)[C@@H](c2ccccc2)C1 | 
26 | 1.2 | 33 | O=C(O)[C@@H](C1CCCCC1)N1C[C@H](CN2CCC(c3n[nH]cc3CCc3ccccc3)CC2)[C@@H](c2ccccc2)C1 | 
27 | 4.4 | > 300 | O=C(O)[C@@H](C1CCCCC1)N1C[C@H](CN2CCC(c3n[nH]cc3C3(c4ccccc4)CC3)CC2)[C@@H](c2ccccc2)C1 | 
28 |  | > 300 | O=C(O)[C@@H](C1CCCCC1)N1C[C@H](CN2CCC(c3cc(-c4ccc(Cl)cc4Cl)[nH]n3)CC2)[C@@H](c2cccc(F)c2)C1 | IC50 [4]: 9 nM
29 |  |  | O=C(O)[C@@H](C1CCCCC1)N1C[C@H](CN2CCC(CCCc3ccccc3)CC2)[C@@H](c2ccccc2)C1 | IC95 [10]: 93 nM; IC50 [4]: 0.2 nM
30 | 9 | 11 | CCOC(=O)Cn1nc(Cc2ccccc2)cc1C1CCN(C[C@H]2CN([C@@H](C(=O)O)C3CCCCC3)C[C@@H]2c2ccccc2)CC1 | 
31 | 11 |  | CCn1ncc(C2(c3ccccc3)CC2)c1C1CCN(C[C@H]2CN([C@@H](C(=O)O)C3CCCCC3)C[C@@H]2c2ccccc2)CC1 | 
32 |  |  | CCc1cc(Cc2ccccc2)n(C2CCN(C[C@H]3CN([C@@H](C(=O)O)C4CCCCC4)C[C@@H]3c3ccccc3)CC2)n1 | IC50 [11]: 78 nM; IC90 (HeLa [12]): > 300 nM
33 |  | 11 | CCn1nc(CCc2ccccc2)cc1C1CCN(C[C@H]2CN([C@@H](C(=O)O)C3CCCCC3)C[C@@H]2c2cccc(F)c2)CC1 | clearance [6]: 72 mL/min/kg; bioavailability [7]: 3.2%; half-life [13]: 27 min; AUC N (Rattus norvegicus): 0.01 uM hr dose-1; IC50 [4]: 2.2 nM
34 |  |  | CCN(C(=O)OCc1ccccc1)C1CCN(CC[C@H](CN(C)S(=O)(=O)c2ccccc2)c2cccc(Cl)c2)CC1 | IC95 [10]: 13 nM; IC50 [4]: 2.4 nM
35 |  | > 300 | COc1ccc(-c2cc(C3CCN(C[C@H]4CN([C@@H](C(=O)O)C5CCCCC5)C[C@@H]4c4cccc(F)c4)CC3)[nH]n2)cc1 | IC50 [4]: 12 nM
36 | 4.2 | 3.7 | Cn1nc(Cc2ccccc2)cc1C1CCN(C[C@H]2CN([C@@H](C(=O)O)C3CCCCC3)C[C@@H]2c2ccccc2)CC1 | 
37 |  |  | Cn1cc(CCc2ccccc2)c(C2CCN(C[C@H]3CN([C@@H](C(=O)O)C4CCCCC4)C[C@@H]3c3ccccc3)CC2)n1 | IC50 [4]: 23 nM
38 |  | 0.4 | CCn1nc(Cc2ccccc2)cc1C1CCN(C[C@H]2CN([C@@H](C(=O)O)C3CCCCC3)C[C@@H]2c2ccccc2)CC1 | clearance [6]: 64 mL/min/kg; bioavailability [7]: 4.1%; half-life [14]: 49.2 min; AUC N (Rattus norvegicus): 0.02 uM hr dose-1; IC50 [15]: 2.1 nM; IC50 [16]: 1.2 nM
39 | 11.5 |  | CC(C)(c1ccccc1)c1cn[nH]c1C1CCN(C[C@H]2CN([C@@H](C(=O)O)C3CCCCC3)C[C@@H]2c2ccccc2)CC1 | 
40 | 22 | > 300 | CCn1nc(-c2ccccc2)cc1C1CCN(C[C@H]2CN([C@@H](C(=O)O)C3CCCCC3)C[C@@H]2c2ccccc2)CC1 | clearance [6]: 3.8 mL/min/kg; bioavailability [7]: 21%; half-life [13]: 90 min; AUC N (Rattus norvegicus): 1.7 uM hr dose-1; IC50 (HeLa [5]): 100 nM
41 | 4.8 | 33 | O=C(O)[C@@H](C1CCCCC1)N1C[C@H](CN2CCC(c3cc(Cc4ccccc4)nn3CC(F)(F)F)CC2)[C@@H](c2ccccc2)C1 | 
42 | 76 | > 300 | CCn1nc(C2CCN(C[C@H]3CN([C@@H](C(=O)O)C4CCCCC4)C[C@@H]3c3ccccc3)CC2)cc1Cc1ccccc1 | 
43 | 0.6 | 0.4 | CCn1ncc(CCc2ccccc2)c1C1CCN(C[C@H]2CN([C@@H](C(=O)O)C3CCCCC3)C[C@@H]2c2ccccc2)CC1 | clearance [6]: 79 mL/min/kg; bioavailability [7]: 2.6%; AUC N (Rattus norvegicus): 0.01 uM hr dose-1
44 |  |  | CCn1nc(-c2cccc3ccccc23)cc1C1CCN(C[C@H]2CN([C@@H](C(=O)O)C3CCCCC3)C[C@@H]2c2cccc(F)c2)CC1 | IC50 [4]: 16 nM
45 | 3 | 3.7 | CCn1ncc(Cc2ccccc2)c1C1CCN(C[C@H]2CN([C@@H](C(=O)O)C3CCCCC3)C[C@@H]2c2ccccc2)CC1 | IC90 (HeLa [17]): 10 nM
